Experimental data reported in ChEMBL document CHEMBL4184339, “NMR Biochemical Assay for Oxidosqualene Cyclase: Evaluation of Inhibitor Activities on Trypanosoma cruzi and Human Enzymes” (J Med Chem, 2018).

Experiments:
[1] = Inhibition of Trypanosoma cruzi strain CL Brener C-terminal His6-tagged OSC expressed in Pichia pastoris GS115 using 2,3-oxidosqualene as substrate after 20 mins by 1H NMR method
Outline: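 T. cruzi OSC was expressed in Pichia pastoris GS115, first grown in BMGY ([…]glycerol) at 30 °C for 3 days and then induced in BMMY (1% methanol) at 25 °C for 2 days. Cells were homogenized in Tris-HCl pH 7.5 with 250 mM NaCl. Purification buffers contained 0.2% Triton X-100 or 0.2–1.2% β-octylglucoside. The substrate, 2,3-oxidosqualene, was in 10 mM sodium phosphate buffer with varied inhibitor. Reactions started with 19 nM enzyme (final) and ran at 37 °C for 20 min. Lanosterol was quantified by 1H NMR with factor analysis, and IC50 was taken from a fit of the first-factor score.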

[2] = Selectivity ratio of IC50 for human C-terminal His6-tagged OSC to IC50 for Trypanosoma cruzi strain CL Brener C-terminal His6-tagged OSC
[3] = molecular target: T1, Lanosterol synthase (Homo sapiens, UniProt P48449); test: Inhibition of human C-terminal His6-tagged OSC expressed in Pichia pastoris GS115 using 2,3-oxidosqualene as substrate after 90 mins by 1H NMR method
T1 sequence (P48449 whole entry): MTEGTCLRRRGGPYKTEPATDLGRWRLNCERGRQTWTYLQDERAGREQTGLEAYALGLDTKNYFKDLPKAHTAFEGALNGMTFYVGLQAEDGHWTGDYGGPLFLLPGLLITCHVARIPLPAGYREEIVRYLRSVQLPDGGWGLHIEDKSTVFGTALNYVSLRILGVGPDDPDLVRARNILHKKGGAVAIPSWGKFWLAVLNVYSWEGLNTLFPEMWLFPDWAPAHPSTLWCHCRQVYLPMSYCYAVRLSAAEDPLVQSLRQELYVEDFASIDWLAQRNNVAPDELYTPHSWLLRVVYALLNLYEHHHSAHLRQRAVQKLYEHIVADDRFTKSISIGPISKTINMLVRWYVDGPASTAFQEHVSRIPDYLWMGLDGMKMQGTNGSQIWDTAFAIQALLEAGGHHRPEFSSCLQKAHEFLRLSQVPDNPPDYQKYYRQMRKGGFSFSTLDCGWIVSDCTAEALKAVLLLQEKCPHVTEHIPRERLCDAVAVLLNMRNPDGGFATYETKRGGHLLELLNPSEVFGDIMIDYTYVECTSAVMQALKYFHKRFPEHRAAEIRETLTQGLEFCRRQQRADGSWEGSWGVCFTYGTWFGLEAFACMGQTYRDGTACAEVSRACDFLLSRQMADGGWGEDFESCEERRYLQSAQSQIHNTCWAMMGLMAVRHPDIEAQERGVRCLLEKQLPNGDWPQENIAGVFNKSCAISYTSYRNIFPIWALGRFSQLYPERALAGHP
Outline: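 Human OSC was expressed in Pichia pastoris GS115 using BMGY at 30 °C for 3 days, then BMMY methanol induction at 25 °C for 2 days. Purification included a Superdex 200 step, with buffers containing 0.2% Triton X-100 or 0.2–0.8% β-octylglucoside. Product was measured by NMR with factor analysis, and IC50 was fitted from the first-factor score.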

[4] = system: Trypanosoma cruzi; test: Parasiticidal activity against amastigote stage of Trypanosoma cruzi Tulahuen infected in mouse brain fibroblast assessed as time duration of effect at 9.6 microM preincubated for 5 days followed by another 10 days incubation with fresh compound; type: functional
[5] = system: Trypanosoma cruzi; test: Parasiticidal activity against amastigote stage of Trypanosoma cruzi Tulahuen infected in mouse brain fibroblast assessed as time duration of effect at 19.2 microM preincubated for 5 days followed by another 10 days incubation with fresh compound; type: functional
[6] = system: Trypanosoma cruzi; test: Parasiticidal activity against amastigote stage of Trypanosoma cruzi Tulahuen infected in mouse brain fibroblast assessed as time duration of effect at 21.8 microM preincubated for 5 days followed by another 10 days incubation with fresh compound; type: functional
[7] = system: Trypanosoma cruzi; test: Parasiticidal activity against amastigote stage of Trypanosoma cruzi Tulahuen infected in mouse brain fibroblast assessed as time duration of effect at 10.9 microM preincubated for 5 days followed by another 10 days incubation with fresh compound; type: functional
[8] = system: Trypanosoma cruzi; test: Antiparasitic activity against epimastigote stage of Trypanosoma cruzi Tulahuen assessed as inhibition of parasite proliferation after 48 hrs by Alamar Blue assay; type: functional, organism-based
Outline: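 Epimastigotes (one million per assay) were cultured in LIT medium with 10% newborn calf serum and co-incubated with compound. Afterwards, alamarBlue was added and fluorescence was read as a measure of viability.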

| SMILES | Ratio IC50 [2] | IC50 [3] [nM] | IC50 [8] [nM] | IC50 [1] [nM] | Time [4] [days] | Time [5] [days] | Time [6] [days] | Time [7] [days] |
| --- | --- | --- | --- | --- | --- | --- | --- | --- |
| O=C(Cn1ccnc1[N+](=O)[O-])NCc1ccccc1 [BENZNIDAZOLE] |  |  |  |  | 35 | 53 |  |  |
| CN(C)CCOc1ccc(OC2CCN(S(=O)(=O)c3ccc(F)cc3)CC2)cc1.Cl | 2.7 | 120 | 2150 | 44 |  |  | 29 | 21 |
| C=CCN(C)CCCCCCOc1ccc(C(=O)c2ccc(Br)cc2)c(F)c1 |  |  |  | 13 |  |  |  |  |

The next lines start with results.

| Ratio IC50 [2] | IC50 [3] [nM] | IC50 [8] [nM] | SMILES | IC50 [1] [nM] | Time [4] [days] | Time [5] [days] | Time [6] [days] | Time [7] [days] |
| --- | --- | --- | --- | --- | --- | --- | --- | --- |
| 1.6 | 230 |  | CN(C)Cc1ccc(N2CCC(N(C)S(=O)(=O)c3ccc(Cl)cc3)CC2)cc1 | 140 |  |  |  |  |
| 0.38 | 16 | 110 | C=CCN(C)Cc1ccc(N2CCC(N(C)S(=O)(=O)c3ccc(Cl)cc3)CC2)cc1.Cl.Cl | 42 | 62 | 80 |  |  |
